Assay results reported in PMC4876928 (Clinical cancer research : an official journal of the …, 2016).

Legend:
[1] = tested on: phospho-AKT (pAKT) (S473) in platelet-rich plasma; experiment: pAKT; format: in vivo, human
Procedure, shortened: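 Patients took oral test compound QD on 21/28 or 28/28 schedules. Total AKT and pAKT (S473) were measured by Meso Scale Discovery immunoassay. Results are percent change in pAKT from baseline.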

[2] = Phase I safety and tolerability: DLTs, MTD, adverse events; format: in vivo, human

Cc1c(CN2CCN(C(=O)[C@H](C)O)CC2)sc2c(N3CCOCC3)nc(-c3cnc(N)nc3)nc12 [apitolisib]
sustained pAKT inhibition ([1]; 40 mg 28/28): > 90% | doses with target modulation ([1]; in vivo): ≥ 16 mg | suppression of phosphorylated serine-473 AKT levels ([1]; platelet-rich plasma, within 4 hours, MTD 50 mg): ≥ 90% | Decreased appetite, treatment related AE, n (%) ([2]; 30mg 28/28d (n=27), G3): 0 | Diarrhea, treatment related AE, n (%) ([2]; 30mg 28/28d (n=27), G3): 2 (7%) | Dry skin, treatment related AE, n (%) ([2]; 30mg 28/28d (n=27), G3): 0 | Fatigue, treatment related AE, n (%) ([2]; 30mg 28/28d (n=27), G3): 4 (15%) | Hyperglycemia, treatment related AE, n (%) ([2]; 30mg 28/28d (n=27), G3): 1 (4%) | Liver dysfunction (abnormal LFTs), treatment related AE, n (%) ([2]; 30mg 28/28d (n=27), G3): 1 (4%) | Mucosal inflammation, treatment related AE, n (%) ([2]; 30mg 28/28d (n=27), G3): 0 | Nausea, treatment related AE, n (%) ([2]; 30mg 28/28d (n=27), G3): 1 (4%) | Patients with any AE related to apitolisib, n (%) ([2]; 30mg 28/28d (n=27), G3): 14 (52%) | Pneumonitis, treatment related AE, n (%) ([2]; 30mg 28/28d (n=27), G3): 1 (4%) | Pruritus, treatment related AE, n (%) ([2]; 30mg 28/28d (n=27), G3): 0 | Rash (maculopapular, pruritic, macular, erythematous, generalized), treatment related AE, n (%) ([2]; 30mg 28/28d (n=27), G3): 5 (19%) | Vomiting, treatment related AE, n (%) ([2]; 30mg 28/28d (n=27), G3): 0 | Decreased appetite, treatment related AE, n (%) ([2]; 30mg 28/28d (n=27), ≤G2): 13 (48%) | Diarrhea, treatment related AE, n (%) ([2]; 30mg 28/28d (n=27), ≤G2): 16 (59%) | Dry skin, treatment related AE, n (%) ([2]; 30mg 28/28d (n=27), ≤G2): 7 (26%) | Fatigue, treatment related AE, n (%) ([2]; 30mg 28/28d (n=27), ≤G2): 15 (56%) | Hyperglycemia, treatment related AE, n (%) ([2]; 30mg 28/28d (n=27), ≤G2): 0 | Liver dysfunction (abnormal LFTs), treatment related AE, n (%) ([2]; 30mg 28/28d (n=27), ≤G2): 1 (4%) | Mucosal inflammation, treatment related AE, n (%) ([2]; 30mg 28/28d (n=27), ≤G2): 3 (11%) | Nausea, treatment related AE, n (%) ([2]; 30mg 28/28d (n=27), ≤G2): 11 (41%) | Patients with any AE related to apitolisib, n (%) ([2]; 30mg 28/28d (n=27), ≤G2): 12 (44%) | Pneumonitis, treatment related AE, n (%) ([2]; 30mg 28/28d (n=27), ≤G2): 3 (11%) | Pruritus, treatment related AE, n (%) ([2]; 30mg 28/28d (n=27), ≤G2): 2 (7%) | Rash (maculopapular, pruritic, macular, erythematous, generalized), treatment related AE, n (%) ([2]; 30mg 28/28d (n=27), ≤G2): 12 (44%) | Vomiting, treatment related AE, n (%) ([2]; 30mg 28/28d (n=27), ≤G2): 5 (19%) | Decreased appetite, treatment related AE, n (%) ([2]; 30mg 28/28d (n=27), ≥G4): 0 | Diarrhea, treatment related AE, n (%) ([2]; 30mg 28/28d (n=27), ≥G4): 0 | Dry skin, treatment related AE, n (%) ([2]; 30mg 28/28d (n=27), ≥G4): 0 | Fatigue, treatment related AE, n (%) ([2]; 30mg 28/28d (n=27), ≥G4): 0 | Hyperglycemia, treatment related AE, n (%) ([2]; 30mg 28/28d (n=27), ≥G4): 1 (4%) | Liver dysfunction (abnormal LFTs), treatment related AE, n (%) ([2]; 30mg 28/28d (n=27), ≥G4): 0 | Mucosal inflammation, treatment related AE, n (%) ([2]; 30mg 28/28d (n=27), ≥G4): 0 | Nausea, treatment related AE, n (%) ([2]; 30mg 28/28d (n=27), ≥G4): 0 | Patients with any AE related to apitolisib, n (%) ([2]; 30mg 28/28d (n=27), ≥G4): 1 (4%) | Pneumonitis, treatment related AE, n (%) ([2]; 30mg 28/28d (n=27), ≥G4): 0 | Pruritus, treatment related AE, n (%) ([2]; 30mg 28/28d (n=27), ≥G4): 0 | Rash (maculopapular, pruritic, macular, erythematous, generalized), treatment related AE, n (%) ([2]; 30mg 28/28d (n=27), ≥G4): 0 | Vomiting, treatment related AE, n (%) ([2]; 30mg 28/28d (n=27), ≥G4): 0 | DLTs, Description ([2]; 40 mg 21/28 d, stage 1): G4 fasting hyperglycemia | Decreased appetite, treatment related AE, n (%) ([2]; 40mg 28/28d (n=51), G3): 0 | Diarrhea, treatment related AE, n (%) ([2]; 40mg 28/28d (n=51), G3): 5 (10%) | Dry skin, treatment related AE, n (%) ([2]; 40mg 28/28d (n=51), G3): 1 (2%) | Fatigue, treatment related AE, n (%) ([2]; 40mg 28/28d (n=51), G3): 2 (4%) | Hyperglycemia, treatment related AE, n (%) ([2]; 40mg 28/28d (n=51), G3): 9 (18%) | Liver dysfunction (abnormal LFTs), treatment related AE, n (%) ([2]; 40mg 28/28d (n=51), G3): 6 (12%) | Mucosal inflammation, treatment related AE, n (%) ([2]; 40mg 28/28d (n=51), G3): 3 (6%) | Nausea, treatment related AE, n (%) ([2]; 40mg 28/28d (n=51), G3): 1 (2%) | Patients with any AE related to apitolisib, n (%) ([2]; 40mg 28/28d (n=51), G3): 26 (51%) | Pneumonitis, treatment related AE, n (%) ([2]; 40mg 28/28d (n=51), G3): 2 (4%) | Pruritus, treatment related AE, n (%) ([2]; 40mg 28/28d (n=51), G3): 1 (2%) | Rash (maculopapular, pruritic, macular, erythematous, generalized), treatment related AE, n (%) ([2]; 40mg 28/28d (n=51), G3): 7 (14%) | Vomiting, treatment related AE, n (%) ([2]; 40mg 28/28d (n=51), G3): 1 (2%) | Decreased appetite, treatment related AE, n (%) ([2]; 40mg 28/28d (n=51), ≤G2): 11 (22%) | Diarrhea, treatment related AE, n (%) ([2]; 40mg 28/28d (n=51), ≤G2): 23 (45%) | Dry skin, treatment related AE, n (%) ([2]; 40mg 28/28d (n=51), ≤G2): 7 (14%) | Fatigue, treatment related AE, n (%) ([2]; 40mg 28/28d (n=51), ≤G2): 34 (67%) | Hyperglycemia, treatment related AE, n (%) ([2]; 40mg 28/28d (n=51), ≤G2): 5 (10%) | Liver dysfunction (abnormal LFTs), treatment related AE, n (%) ([2]; 40mg 28/28d (n=51), ≤G2): 2 (4%) | Mucosal inflammation, treatment related AE, n (%) ([2]; 40mg 28/28d (n=51), ≤G2): 15 (29%) | Nausea, treatment related AE, n (%) ([2]; 40mg 28/28d (n=51), ≤G2): 22 (43%) | Patients with any AE related to apitolisib, n (%) ([2]; 40mg 28/28d (n=51), ≤G2): 20 (39%) | Pneumonitis, treatment related AE, n (%) ([2]; 40mg 28/28d (n=51), ≤G2): 1 (2%) | Pruritus, treatment related AE, n (%) ([2]; 40mg 28/28d (n=51), ≤G2): 13 (25%) | Rash (maculopapular, pruritic, macular, erythematous, generalized), treatment related AE, n (%) ([2]; 40mg 28/28d (n=51), ≤G2): 20 (39%) | Vomiting, treatment related AE, n (%) ([2]; 40mg 28/28d (n=51), ≤G2): 10 (20%) | Decreased appetite, treatment related AE, n (%) ([2]; 40mg 28/28d (n=51), ≥G4): 0 | Diarrhea, treatment related AE, n (%) ([2]; 40mg 28/28d (n=51), ≥G4): 0 | Dry skin, treatment related AE, n (%) ([2]; 40mg 28/28d (n=51), ≥G4): 0 | Fatigue, treatment related AE, n (%) ([2]; 40mg 28/28d (n=51), ≥G4): 0 | Hyperglycemia, treatment related AE, n (%) ([2]; 40mg 28/28d (n=51), ≥G4): 0
